Source: ChEMBL document CHEMBL4138245, “Design and synthesis of novel quinacrine-[1,3]-thiazinan-4-one hybrids for their anti-breast cancer activity” (Eur J Med Chem, 2018)
The source made the active and inactive calls. The calls are words filed in the database; no cut-off is given here.

How the values were obtained:
[1] = biological target: Serine/threonine-protein kinase mTOR (Homo sapiens) (UniProt P42345); experiment: Inhibition of mTOR pathway in human MCF7 cells assessed as reduction in S6K phosphorylation at Thr389 residue at 2 uM after 6 hrs by Western blot method; assay type: cell-based
[2] = Selectivity index, ratio of compound concentration for cell killing activity in human 184B5 cells to compound concentration for cell killing activity in human BT20 cells; assay type: toxicity, cell-based; conditions: 184B5 cells versus BT20 cells, read-out: Selectivity Index
MDA-MB-231 [3] = experiment: Antiproliferative activity against human MDA-MB-231 cells after 48 hrs by SRB assay; assay type: functional, cell-based; conditions: MDA-MB-231, 48 h
How it was run: (§1)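 SRB assay: 5,000-10,000 cells/well plated, 24 h at 37 °C/5% CO2 before drug; seven concentrations from 100 μM down (two- to ten-fold serial dilutions, DMSO ≤0.1% final) for 48 h; TCA fixation (10% final, 60 min, 4 °C), 0.4% SRB in 1% acetic acid, solubilized in 10 mM Tris base, absorbance 515-564 nm; growth = (Ti−Tz)/(C−Tz)×100; IC50 from sigmoidal variable-slope fit; triplicates, ≥2 independent experiments.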

[4] = Selectivity index, ratio of compound concentration for cell killing activity in human MCF10A cells to compound concentration for cell killing activity in human NCI-H1975 cells; assay type: toxicity, cell-based; conditions: MCF10A cells versus NCI-H1975 cells, read-out: Selectivity Index
MCF-10A = experiment: Antiproliferative activity against human MCF10A cells assessed as compound concentration required to show complete inhibition of cell viability up to 96 hrs by SRB assay; assay type: cell-based
[5] = Selectivity index, ratio of compound concentration for cell killing activity in human MCF10A cells to compound concentration for cell killing activity in human MCF7 cells; assay type: toxicity, cell-based; conditions: MCF10A cells versus MCF7 cells, read-out: Selectivity Index
MCF7 [6] = experiment: Cell cycle arrest in human MCF7 cells assessed as DNA content at 2 uM after 48 hrs by BrdU incorporation assay (reference value: 29.4%); assay type: functional
[7] = Selectivity index, ratio of compound concentration for cell killing activity in human MCF10A cells to compound concentration for cell killing activity in human LNCAP cells; assay type: toxicity, cell-based; conditions: MCF10A cells versus LNCAP cells, read-out: Selectivity Index
[8] = biological target: Serine/threonine-protein kinase mTOR (Homo sapiens) (UniProt P42345); experiment: Inhibition of mTOR pathway in human MCF7 cells assessed as reduction in S6K phosphorylation at Ser371 residue at 2 uM after 6 to 24 hrs by Western blot method; assay type: cell-based
[9] = biological target: Serine/threonine-protein kinase mTOR (Homo sapiens) (UniProt P42345); experiment: Inhibition of mTOR pathway in human MCF7 cells assessed as reduction in 4EBP1 phosphorylation at Thr37/Thr46 residues at 2 uM after 6 hrs by Western blot method; assay type: cell-based
MDA-MB-231 [10] = experiment: Antiproliferative activity against human MDA-MB-231 cells assessed as compound concentration required to show complete inhibition of cell viability up to 96 hrs by SRB assay; assay type: functional
MCF7 [11] = experiment: Cell cycle arrest in human MCF7 cells assessed as DNA content at 2 uM after 12 hrs by BrdU incorporation assay (reference value: 20.7%); assay type: functional
MCF7 [12] = experiment: Cell cycle arrest in human MCF7 cells assessed as DNA content at 2 uM after 6 hrs by BrdU incorporation assay (reference value: 31.6%); assay type: functional
[13] = Selectivity index, ratio of compound concentration for cell killing activity in human MCF10A cells to compound concentration for cell killing activity in human MDA-MB-453 cells; assay type: toxicity, cell-based; conditions: MCF10A cells versus MDA-MB-453 cells, read-out: Selectivity Index
[14] = biological target: Serine/threonine-protein kinase Chk2 (Homo sapiens) (UniProt O96017); experiment: Induction of CHK2 phosphorylation at T68 residue in human MCF7 cells at 2 uM after 12 to 48 hrs by Western blot method; assay type: cell-based
Sequence of Serine/threonine-protein kinase Chk2 (Homo sapiens) (O96017 whole entry): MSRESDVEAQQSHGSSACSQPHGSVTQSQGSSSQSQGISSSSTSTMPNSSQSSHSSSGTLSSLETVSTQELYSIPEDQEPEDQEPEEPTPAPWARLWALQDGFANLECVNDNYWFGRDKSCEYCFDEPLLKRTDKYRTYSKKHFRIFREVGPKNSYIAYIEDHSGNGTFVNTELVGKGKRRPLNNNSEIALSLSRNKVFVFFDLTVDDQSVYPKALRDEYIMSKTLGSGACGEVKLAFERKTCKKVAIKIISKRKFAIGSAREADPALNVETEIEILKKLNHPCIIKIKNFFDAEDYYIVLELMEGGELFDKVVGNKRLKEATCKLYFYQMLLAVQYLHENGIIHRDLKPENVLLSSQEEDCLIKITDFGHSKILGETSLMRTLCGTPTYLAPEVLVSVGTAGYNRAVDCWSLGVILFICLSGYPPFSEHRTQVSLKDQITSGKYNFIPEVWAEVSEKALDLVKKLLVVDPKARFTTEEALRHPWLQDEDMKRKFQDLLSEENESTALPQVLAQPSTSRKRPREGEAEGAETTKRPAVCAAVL

PC-3 = experiment: Antiproliferative activity against human PC3 cells assessed as compound concentration required to show complete inhibition of cell viability up to 96 hrs by SRB assay; assay type: functional
BT-474 = experiment: Antiproliferative activity against human BT474 cells assessed as compound concentration required to show complete inhibition of cell viability up to 96 hrs by SRB assay; assay type: functional
[15] = Selectivity index, ratio of compound concentration for cell killing activity in human 184B5 cells to compound concentration for cell killing activity in human PC3 cells; assay type: toxicity, cell-based; conditions: 184B5 cells versus PC3 cells, read-out: Selectivity Index
[16] = biological target: Serine/threonine-protein kinase mTOR (Homo sapiens) (UniProt P42345); experiment: Inhibition of mTOR pathway in human MCF7 cells assessed as reduction in S6K phosphorylation at Thr389 residue at 2 uM after 24 hrs by Western blot method; assay type: cell-based
184B5 = experiment: Antiproliferative activity against human 184B5 cells after 48 hrs by SRB assay; assay type: cell-based; conditions: 184B5, 48 h; how it was run: as §1
MDA-MB-453 = experiment: Antiproliferative activity against human MDA-MB-453 cells assessed as compound concentration required to show complete inhibition of cell viability up to 96 hrs by SRB assay; assay type: functional
MCF7 [17] = experiment: Potency index, ratio of cisplatin IC50 to compound IC50 for antiproliferative activity against human MCF7 cells; assay type: functional
[18] = Selectivity index, ratio of compound concentration for cell killing activity in human 184B5 cells to compound concentration for cell killing activity in human SK-BR-3 cells; assay type: toxicity, cell-based; conditions: 184B5 cells versus SK-BR-3 cells, read-out: Selectivity Index
MCF7 [19] = experiment: Effect on Cyclin-D protein expression in human MCF7 cells at 2 uM after 24 to 72 hrs by Western blot method; assay type: functional, cell-based
MCF7 [20] = experiment: Inhibition of DNA replication in human MCF7 cells assessed as EdU incorporation at 2 uM pretreated for 48 hrs followed by EdU addition at final 45 mins of 48 hrs incubation time (reference value: 45 to 63%); assay type: functional; set-up: scale not given: the % may be the effect or the level left
[21] = Selectivity index, ratio of compound concentration for cell killing activity in human 184B5 cells to compound concentration for cell killing activity in human MDA-MB-231 cells; assay type: toxicity, cell-based; conditions: 184B5 cells versus MDA-MB-231 cells, read-out: Selectivity Index
A549 = experiment: Antiproliferative activity against human A549 cells assessed as compound concentration required to show complete inhibition of cell viability up to 96 hrs by SRB assay; assay type: functional
[22] = Selectivity index, ratio of compound concentration for cell killing activity in human 184B5 cells to compound concentration for cell killing activity in human MCF7 cells; assay type: toxicity, cell-based; conditions: 184B5 cells versus MCF7 cells, read-out: Selectivity Index
[23] = Selectivity index, ratio of compound concentration for cell killing activity in human 184B5 cells to compound concentration for cell killing activity in human BT474 cells; assay type: toxicity, cell-based; conditions: 184B5 cells versus BT474 cells, read-out: Selectivity Index
[24] = biological target: RAC-alpha serine/threonine-protein kinase (Homo sapiens) (UniProt P31749); experiment: Upregulation of AKT phosphorylation at Thr308 residue in human MCF7 cells at 2 uM after 24 to 48 hrs by Western blot method; assay type: cell-based
Sequence of RAC-alpha serine/threonine-protein kinase (Homo sapiens) (P31749 whole entry): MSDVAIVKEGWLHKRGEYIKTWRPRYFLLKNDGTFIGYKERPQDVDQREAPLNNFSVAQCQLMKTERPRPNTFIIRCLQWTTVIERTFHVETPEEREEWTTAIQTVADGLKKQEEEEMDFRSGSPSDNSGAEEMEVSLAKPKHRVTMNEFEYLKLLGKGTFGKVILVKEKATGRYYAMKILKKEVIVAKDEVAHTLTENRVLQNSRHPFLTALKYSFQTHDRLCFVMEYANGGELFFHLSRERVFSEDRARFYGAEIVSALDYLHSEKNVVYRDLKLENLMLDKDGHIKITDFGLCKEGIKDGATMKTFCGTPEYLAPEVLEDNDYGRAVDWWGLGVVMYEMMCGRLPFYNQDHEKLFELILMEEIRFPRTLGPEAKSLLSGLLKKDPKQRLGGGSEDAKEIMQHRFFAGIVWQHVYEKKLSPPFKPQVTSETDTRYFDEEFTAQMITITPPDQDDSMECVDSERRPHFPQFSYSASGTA
How it was run: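 MCF7 cells were treated with the compound, collected and PBS-washed, then lysed on ice (Triton X-100/Tris pH 7.4 buffer with PMSF and protease inhibitors). Lysates were BCA-quantified, and 30–40 µg protein was resolved on 8% or 10% SDS-PAGE. Proteins were semi-dry transferred to PVDF, milk-blocked and probed with primary antibody overnight at 4 °C, then detected by ECL. Blots are representative of three independent experiments.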

inhibition [1]: inactive
IC50 (MDA-MB-231 [3]): 2.8 µM
inhibition [8]: inactive
inhibition [9]: Active
Activity [14]: inactive
inhibition [16]: Active
Activity [24]: Active
SMILES: COc1ccc2nc3cc(Cl)ccc3c(NCCCN3C(=O)CCSC3c3cccs3)c2c1 (stereo not given)
selectivity ratio [2]: 3 to 6
selectivity ratio [4]: 3 to 6
Activity (MCF-10A): > 6 µM
selectivity ratio [5]: 3 to 6
Activity (MCF7 [6]): 0.9%
selectivity ratio [7]: 3 to 6
Activity (MDA-MB-231 [10]): 2 µM
Activity (MCF7 [11]): 8.7%
Activity (MCF7 [12]): 3.7%
selectivity ratio [13]: 3 to 6
Activity (PC-3): 2 µM
Activity (BT-474): 1 µM
selectivity ratio [15]: 3 to 6
IC50 (184B5): 4.96 µM
Activity (MDA-MB-453): 2 µM
Ratio IC50 (MCF7 [17]): 37.3
selectivity ratio [18]: 3 to 6
Activity (MCF7 [19]): inactive
Activity (MCF7 [20]): 5%
selectivity ratio [21]: 3 to 6
Activity (A549): 2 µM
selectivity ratio [22]: 3 to 6
selectivity ratio [23]: 3 to 6
